In ChEMBL document CHEMBL4017535 (J Med Chem, 2017):

Tests used:
Liver [1] = assay: Unbound intrinsic clearance in human liver microsomes at 10 uM preincubated for 5 mins followed by NADPH addition measured after 60 mins by HPLC-UV-MS analysis; format: ADME, microsome; details: 1 h
[2] = molecular target: SWI/SNF-related matrix-associated actin-dependent regulator of chromatin subfamily A member 4 (Homo sapiens, UniProt P51532); assay: Binding affinity to human SMARCA4 (A1448 to S1575 residues) expressed in bacterial expression system by BROMOscan assay
Adenosine receptor A2b = Adenosine receptor A2b (Homo sapiens, UniProt P29275); assay: Antagonist activity at adenosine A2B receptor (unknown origin)
[3] = molecular target: Adenosine receptor A1 (Homo sapiens) (UniProt P30542); assay: Displacement of [3H]-DPCPX from recombinant human adenosine A1 receptor expressed in CHO cells at 10 uM; format: cell-based
[4] = molecular target: Transcription intermediary factor 1-alpha (Homo sapiens, UniProt O15164); assay: Binding affinity to human TRIM24 (PHD, Bromo) (P790 to P977 residues) expressed in bacterial expression system by BROMOscan assay
[5] = Half life in mouse at 10 mg/kg, po; format: ADME, organism-based; details: in vivo
[6] = molecular target: Bromodomain-containing protein 9 (Homo sapiens, UniProt Q9H8M2); assay: Binding affinity to human BRD9 (R130 to V259 residues) expressed in bacterial expression system by BROMOscan assay
Rattus norvegicus [7] = assay: Oral absorption in rat at 1 mg/kg; format: ADME, organism-based; details: in vivo
In short: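 Oral absorption is expressed as FaFg, calculated as F/(1-Clp/Qh). Liver blood flow (Qh) was 5.2 L/hr/kg for mouse and 3.8 L/hr/kg for rat. Mouse dosing was 3 mg/kg IV and 10 mg/kg PO; rat dosing was 1 mg/kg IV and PO.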

[8] = Oral bioavailability in human at 1 mg; format: ADME, organism-based; details: in vivo
In short: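 Human F (%) was estimated from observed F in preclinical species. It accompanies a clinical 1 mg oral dose given to cancer patients (n = 3).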

[9] = Half life in po dosed dog; format: ADME, organism-based, Canis lupus familiaris; details: in vivo
[10] = Oral bioavailability in mouse at 10 mg/kg; format: ADME, organism-based; details: in vivo
In short: (§1)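 Mouse PK: 3 mg/kg IV and 10 mg/kg PO. Clearance is expressed unbound, Cl_p,u in L/hr/kg. AUC is unbound, in µM*hr. FaFg is computed as F/(1-Clp/Qh), with mouse liver blood flow Qh 5.2 L/hr/kg. Unbound plasma fraction was measured separately.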

[11] = Intrinsic clearance in dog hepatocytes; format: ADME, cell-based, Canis lupus familiaris, Hepatocyte; details: read-out: CLH (converted)
Mus musculus [12] = assay: Unbound AUC in mouse at 10 mg/kg, po; format: ADME, organism-based; details: in vivo; in short: as §1
Rattus norvegicus [13] = assay: Unbound AUC in rat at 1 mg/kg, po; details: in vivo
Liver [14] = assay: Unbound intrinsic clearance in mouse liver microsomes; format: ADME, microsome
In short: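 Liver microsome stability is expressed as unbound intrinsic clearance, Cl_int,u, in L/hr/kg. Dextromethorphan served as the in-house low-clearance reference control and verapamil as the high-clearance reference control.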

Kasumi 1 = assay: Antitumor activity against gamma-irradiated human Kasumi-1 cells xenografted in NOD.SCID mouse assessed as tumor growth inhibition at 1 mg/kg, po qd for 25 days relative to control; format: functional; details: Kasumi 1, light or radiation study, 600 h, read-out: TGI
In short: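 Kasumi-1 AML xenograft in mice, with tumor growth inhibition (TGI) as the read-out. For the test agent, dosing was oral, once daily at 1 mg/kg for 25 days, with tolerability tracked as body-weight loss. For 5-azacitidine, dosing was IV, Q7d, at 8 mg/kg.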

[15] = molecular target: T1, Bromodomain-containing protein 4 (Homo sapiens, UniProt O60885); assay: Binding affinity to human N-terminal His6-tagged BRD4 BD1-BD2 (K57 to K550 residues) after 1 hr using alexa-647 conjugated probe by TR-FRET assay
[16] = Intrinsic clearance in mouse hepatocytes; format: ADME, cell-based, Hepatocyte; details: read-out: CLH (converted)
Mus musculus [17] = assay: Inhibition of LPS-induced IL-6 release in po dosed CD-1 mouse serum administered for 1 hr followed by LPS challenge measured after 2 hrs by immunoassay; format: functional, organism-based
In short: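 Compound given orally to mice, followed by an LPS challenge. Plasma IL-6 and plasma compound concentration were both measured 2 hours after LPS. Inhibition was related to dose and to plasma concentration at the time of cytokine measurement. Values are mean ± SE, n=5 per group.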

[18] = molecular target: Bromodomain-containing protein 3 (Homo sapiens, UniProt Q15059); assay: Binding affinity to BRD3 BD1 to BD2 (P24 to A416 residues) (unknown origin)
[19] = Intrinsic clearance in monkey liver microsomes; format: ADME, Macaca mulatta, microsome; details: rhesus monkey, read-out: CLH (converted)
Peregrin = Peregrin (Homo sapiens, UniProt P55201); assay: Binding affinity to human BRPF1 (E627 to G740 residues) expressed in bacterial expression system by BROMOscan assay
[20] = molecular target: Bromodomain-containing protein 7 (Homo sapiens, UniProt Q9NPI1); assay: Binding affinity to human BRD7 (L125 to R254 residues) expressed in mammalian expression system by BROMOscan assay
[21] = Intrinsic clearance in human liver microsomes at 10 uM preincubated for 5 mins followed by NADPH addition measured after 60 mins by HPLC-UV-MS analysis; format: ADME, microsome; details: read-out: CLH
[22] = molecular target: Bromodomain and PHD finger-containing protein 3 (Homo sapiens, UniProt Q9ULD4); assay: Binding affinity to human BRPF3 (E588 to G701 residues) expressed in bacterial expression system by BROMOscan assay
[23] = molecular target: T1, Bromodomain-containing protein 4; assay: Inhibition of BRD4 in human H1299 cells assessed as decrease in HPV LCR-E2-EP400-mediated transcriptional repression after 24 hrs by Bright-Glo luciferase reporter gene assay; format: cell-based
Rattus norvegicus [24] = assay: Plasma unbound clearance in rat at 1 mg/kg, iv; format: ADME, organism-based; details: in vivo
In short: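 In rats, 1 mg/kg was given by both IV and PO routes. IV clearance is unbound (Cl_p,u, L/hr/kg). FaFg is taken as F/(1-Clp/Qh), using rat Qh 3.8 L/hr/kg. Unbound plasma fraction was determined in rat plasma.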

[25] = Permeability in MDCK cells; format: ADME, cell-based, Canis lupus familiaris; details: dog, read-out: permeability
Protein polybromo-1 = Protein polybromo-1 (Homo sapiens, UniProt Q86U86); assay: Binding affinity to human PBRM1 bromodamian-5 (S645 to D766 residues) expressed in bacterial expression system by BROMOscan assay
[26] = Fraction unbound in mouse plasma at 1 uM after 4 hrs by LC-MS/MS method; format: ADME, cell-free
[27] = molecular target: Bromodomain-containing protein 8 (Homo sapiens, UniProt Q9H0E9); assay: Binding affinity to human BRD8 (1) (S700 to F854 residues) expressed in mammalian expression system by BROMOscan assay

Bromodomain-containing protein 9, sequence (Q9H8M2 whole entry, the tested form may be a part): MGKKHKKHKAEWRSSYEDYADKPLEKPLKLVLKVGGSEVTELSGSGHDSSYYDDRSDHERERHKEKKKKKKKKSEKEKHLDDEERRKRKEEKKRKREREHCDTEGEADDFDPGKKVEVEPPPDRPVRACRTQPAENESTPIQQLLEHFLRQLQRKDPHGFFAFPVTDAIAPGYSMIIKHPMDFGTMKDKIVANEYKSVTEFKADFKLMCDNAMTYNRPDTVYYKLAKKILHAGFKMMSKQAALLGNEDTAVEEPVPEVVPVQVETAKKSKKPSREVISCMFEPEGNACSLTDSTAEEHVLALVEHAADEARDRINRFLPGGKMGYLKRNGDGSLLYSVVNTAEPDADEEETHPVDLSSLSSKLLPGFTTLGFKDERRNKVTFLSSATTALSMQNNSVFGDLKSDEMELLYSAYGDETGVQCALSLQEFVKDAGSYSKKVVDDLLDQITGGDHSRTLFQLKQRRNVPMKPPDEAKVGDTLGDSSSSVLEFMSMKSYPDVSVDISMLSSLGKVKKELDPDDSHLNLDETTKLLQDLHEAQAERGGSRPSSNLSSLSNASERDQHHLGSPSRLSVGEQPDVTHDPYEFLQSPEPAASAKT
Adenosine receptor A2b, sequence (P29275 whole entry): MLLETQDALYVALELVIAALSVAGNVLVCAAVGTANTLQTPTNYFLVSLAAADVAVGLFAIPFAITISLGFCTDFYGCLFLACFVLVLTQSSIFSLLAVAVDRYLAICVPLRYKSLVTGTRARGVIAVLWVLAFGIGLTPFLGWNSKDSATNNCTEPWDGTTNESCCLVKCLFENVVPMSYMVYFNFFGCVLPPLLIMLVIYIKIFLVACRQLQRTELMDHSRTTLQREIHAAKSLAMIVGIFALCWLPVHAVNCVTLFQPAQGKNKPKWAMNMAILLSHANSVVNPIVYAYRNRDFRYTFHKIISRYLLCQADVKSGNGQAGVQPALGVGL
Adenosine receptor A1 (Homo sapiens), sequence (P30542 whole entry, the tested form may be a part): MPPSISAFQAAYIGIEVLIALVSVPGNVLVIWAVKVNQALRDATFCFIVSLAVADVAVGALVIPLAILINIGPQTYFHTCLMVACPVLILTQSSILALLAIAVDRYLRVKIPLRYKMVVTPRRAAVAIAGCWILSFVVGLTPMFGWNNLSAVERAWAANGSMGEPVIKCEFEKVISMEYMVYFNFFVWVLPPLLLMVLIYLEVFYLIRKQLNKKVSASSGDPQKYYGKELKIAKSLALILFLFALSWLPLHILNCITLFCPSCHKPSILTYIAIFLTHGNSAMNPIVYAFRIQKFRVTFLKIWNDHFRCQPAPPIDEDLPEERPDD
Protein polybromo-1, sequence (Q86U86 whole entry, the tested form may be a part): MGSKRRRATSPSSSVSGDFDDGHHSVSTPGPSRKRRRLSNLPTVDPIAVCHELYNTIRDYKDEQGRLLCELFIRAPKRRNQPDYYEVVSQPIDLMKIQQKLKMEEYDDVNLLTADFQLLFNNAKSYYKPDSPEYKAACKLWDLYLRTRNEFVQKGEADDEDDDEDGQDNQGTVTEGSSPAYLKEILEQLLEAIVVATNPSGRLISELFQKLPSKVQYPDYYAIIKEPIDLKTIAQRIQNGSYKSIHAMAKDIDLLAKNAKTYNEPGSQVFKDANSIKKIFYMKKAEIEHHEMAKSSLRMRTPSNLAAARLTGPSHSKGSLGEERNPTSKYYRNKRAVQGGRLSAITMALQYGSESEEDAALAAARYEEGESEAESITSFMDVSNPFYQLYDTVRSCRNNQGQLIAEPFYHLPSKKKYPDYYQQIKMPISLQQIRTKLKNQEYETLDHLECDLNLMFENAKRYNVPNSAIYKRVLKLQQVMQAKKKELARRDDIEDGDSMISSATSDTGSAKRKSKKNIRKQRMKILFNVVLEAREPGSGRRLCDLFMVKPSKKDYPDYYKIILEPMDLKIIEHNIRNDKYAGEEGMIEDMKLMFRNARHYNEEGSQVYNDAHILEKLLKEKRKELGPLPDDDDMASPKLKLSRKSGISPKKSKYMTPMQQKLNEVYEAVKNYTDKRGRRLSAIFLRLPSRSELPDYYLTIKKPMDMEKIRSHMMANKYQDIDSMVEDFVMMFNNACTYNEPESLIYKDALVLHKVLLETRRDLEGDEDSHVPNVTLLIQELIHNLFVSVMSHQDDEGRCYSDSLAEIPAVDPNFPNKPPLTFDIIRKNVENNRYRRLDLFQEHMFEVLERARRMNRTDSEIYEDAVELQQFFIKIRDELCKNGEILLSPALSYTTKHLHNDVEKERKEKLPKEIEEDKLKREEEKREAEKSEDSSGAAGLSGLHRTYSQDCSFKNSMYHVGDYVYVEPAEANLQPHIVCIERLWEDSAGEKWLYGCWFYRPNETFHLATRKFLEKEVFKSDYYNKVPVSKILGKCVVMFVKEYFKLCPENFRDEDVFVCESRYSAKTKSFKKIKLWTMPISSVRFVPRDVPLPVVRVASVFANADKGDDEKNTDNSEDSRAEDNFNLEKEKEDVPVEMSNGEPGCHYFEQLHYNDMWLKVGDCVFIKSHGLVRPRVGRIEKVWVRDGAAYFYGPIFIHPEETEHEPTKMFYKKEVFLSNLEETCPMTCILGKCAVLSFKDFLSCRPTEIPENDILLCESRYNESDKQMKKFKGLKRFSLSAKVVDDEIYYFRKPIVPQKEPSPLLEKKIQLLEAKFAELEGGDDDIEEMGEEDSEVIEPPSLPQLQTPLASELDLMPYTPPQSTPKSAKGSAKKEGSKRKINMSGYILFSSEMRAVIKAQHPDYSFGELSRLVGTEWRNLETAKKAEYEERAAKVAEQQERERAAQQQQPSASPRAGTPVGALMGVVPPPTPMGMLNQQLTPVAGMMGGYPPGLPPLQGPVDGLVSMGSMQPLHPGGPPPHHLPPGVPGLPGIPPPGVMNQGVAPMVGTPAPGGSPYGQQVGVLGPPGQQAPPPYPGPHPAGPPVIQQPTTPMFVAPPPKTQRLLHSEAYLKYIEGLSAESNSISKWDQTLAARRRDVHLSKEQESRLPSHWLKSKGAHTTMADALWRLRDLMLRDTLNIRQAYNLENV
Bromodomain-containing protein 3, sequence (Q15059 whole entry, the tested form may be a part): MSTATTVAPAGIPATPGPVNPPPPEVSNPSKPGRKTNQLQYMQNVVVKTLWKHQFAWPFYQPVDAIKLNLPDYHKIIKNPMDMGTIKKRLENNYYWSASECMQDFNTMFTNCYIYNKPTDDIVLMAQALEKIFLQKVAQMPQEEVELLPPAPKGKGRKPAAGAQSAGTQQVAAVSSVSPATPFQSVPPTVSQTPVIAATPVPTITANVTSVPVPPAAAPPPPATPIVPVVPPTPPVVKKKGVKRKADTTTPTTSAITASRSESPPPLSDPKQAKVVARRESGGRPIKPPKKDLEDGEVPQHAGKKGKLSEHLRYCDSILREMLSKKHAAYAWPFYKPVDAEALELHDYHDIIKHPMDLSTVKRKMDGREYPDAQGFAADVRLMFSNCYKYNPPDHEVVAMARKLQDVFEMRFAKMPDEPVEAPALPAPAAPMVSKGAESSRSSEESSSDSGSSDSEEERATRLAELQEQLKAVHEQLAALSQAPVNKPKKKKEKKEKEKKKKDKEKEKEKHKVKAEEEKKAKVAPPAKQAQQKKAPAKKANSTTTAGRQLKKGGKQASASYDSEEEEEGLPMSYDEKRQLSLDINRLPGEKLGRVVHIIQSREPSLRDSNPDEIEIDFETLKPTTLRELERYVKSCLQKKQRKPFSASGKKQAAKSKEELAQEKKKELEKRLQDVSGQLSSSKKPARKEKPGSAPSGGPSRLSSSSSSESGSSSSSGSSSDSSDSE
Bromodomain and PHD finger-containing protein 3, sequence (Q9ULD4 whole entry, the tested form may be a part): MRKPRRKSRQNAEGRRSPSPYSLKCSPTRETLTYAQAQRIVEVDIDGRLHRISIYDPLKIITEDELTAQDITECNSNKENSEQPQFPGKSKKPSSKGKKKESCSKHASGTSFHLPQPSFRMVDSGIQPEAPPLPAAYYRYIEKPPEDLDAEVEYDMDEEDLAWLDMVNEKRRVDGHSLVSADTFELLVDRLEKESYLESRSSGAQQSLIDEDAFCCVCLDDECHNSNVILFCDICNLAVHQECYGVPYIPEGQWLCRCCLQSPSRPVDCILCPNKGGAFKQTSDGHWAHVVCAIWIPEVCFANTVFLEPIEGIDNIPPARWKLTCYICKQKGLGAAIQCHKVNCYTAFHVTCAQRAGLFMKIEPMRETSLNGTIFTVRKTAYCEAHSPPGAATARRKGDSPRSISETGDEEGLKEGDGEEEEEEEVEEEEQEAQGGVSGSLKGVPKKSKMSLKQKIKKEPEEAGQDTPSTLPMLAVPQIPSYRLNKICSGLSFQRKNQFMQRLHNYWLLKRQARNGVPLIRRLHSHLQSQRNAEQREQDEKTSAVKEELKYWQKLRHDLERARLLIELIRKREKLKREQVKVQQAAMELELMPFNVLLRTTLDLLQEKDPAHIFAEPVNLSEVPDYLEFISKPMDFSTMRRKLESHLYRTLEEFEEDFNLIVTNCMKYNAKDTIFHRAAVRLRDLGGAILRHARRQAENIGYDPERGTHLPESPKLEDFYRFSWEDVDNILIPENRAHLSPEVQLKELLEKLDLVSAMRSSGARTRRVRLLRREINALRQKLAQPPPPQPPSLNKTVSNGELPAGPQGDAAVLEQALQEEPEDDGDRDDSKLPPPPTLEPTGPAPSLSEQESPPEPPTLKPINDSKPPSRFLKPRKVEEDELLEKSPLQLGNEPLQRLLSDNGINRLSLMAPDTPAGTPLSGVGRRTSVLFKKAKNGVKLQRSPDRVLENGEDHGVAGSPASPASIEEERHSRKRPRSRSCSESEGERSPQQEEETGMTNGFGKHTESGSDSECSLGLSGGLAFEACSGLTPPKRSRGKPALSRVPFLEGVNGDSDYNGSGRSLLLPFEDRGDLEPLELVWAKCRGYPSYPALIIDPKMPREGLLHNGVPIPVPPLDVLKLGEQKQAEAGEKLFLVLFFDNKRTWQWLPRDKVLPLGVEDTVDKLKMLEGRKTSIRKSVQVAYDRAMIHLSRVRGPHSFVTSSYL

For `CCS(=O)(=O)Nc1ccc(Oc2ccc(F)cc2F)c(-c2cn(C)c(=O)c3[nH]ccc23)c1` [MIVEBRESIB], the CL free (Liver [1]) was less than 48.3 mL/min/kg, the Kd [2] was greater than 1000 nM and the IC50 (Adenosine receptor A2b) was 2600 nM. For the same molecule, the inhibition [3] was 97%, the Kd [4] was greater than 1000 nM and the half-life [5] was 2.7 h. It also gave a Kd [6] greater than 1000 nM, a FaFg (Rattus norvegicus [7]) of 0.77 and a bioavailability [8] of 50%. The half-life [9] was 5.8 h, the bioavailability [10] was 68 to 83% and the CLint scaled [11] was 35 mL/min/kg. For the same molecule, the fAUC (Mus musculus [12]) was 0.63 µM·h, the fAUC (Rattus norvegicus [13]) was 0.27 µM·h and the CL free (Liver [14]) was 550 mL/min/kg. The inhibition in vivo at 1 mg/kg (Kasumi 1) was 99%, the Ki [15] was 1.5 nM and the CLint scaled [16] was 58.3 mL/min/kg. The inhibition (Mus musculus [17]) was “Dose-dependent effect”, the Ki [18] was 12.2 nM and the CLint scaled [19] was 38.3 mL/min/kg. For the same molecule, the Kd (Peregrin) was greater than 1000 nM, the Kd [20] was greater than 1000 nM and the CLint scaled at 10 µM [21] was less than 25 mL/min/kg. It also gave a Kd [22] greater than 1000 nM, an EC50 [23] of 20 nM and a clearance (Rattus norvegicus [24]) of 450 mL/min/kg. For the same molecule, the Papp [25] was 29 ×10⁻⁶ cm/s, the Kd (Protein polybromo-1) was greater than 1000 nM and the fraction unbound at 4 h, 1 µM [26] was 0.02. For the same molecule, the Kd [27] was greater than 1000 nM.
